Laboratory results as given in ChEMBL document CHEMBL3739413, “Discovery of substituted-2,4-dimethyl-(naphthalene-4-carbonyl)amino-benzoic acid as potent and selective EP4 antagonists” (Bioorg Med Chem Lett, 2016).
≈ marks a conversion by molar mass, not a printed value.

Key:
[1] = target: T1, Prostaglandin E2 receptor EP4 subtype (Homo sapiens, UniProt P35408); assay: Antagonist activity at human EP4 receptor
[2] = target: T1, Prostaglandin E2 receptor EP4 subtype; assay: Antagonist activity at human EP4 receptor in HEK293 cells assessed as inhibition of PGE2-induced cAMP accumulation; assay type: functional, cell-based
Procedure, shortened: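 HEK293 cells; functional readout was inhibition of PGE2-induced cAMP accumulation. IC50 reported ± SEM, with number of experiments.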

[3] = target: T1, Prostaglandin E2 receptor EP4 subtype; assay: Antagonist activity at EP4 receptor in human whole blood assessed as reversal of inhibition of PGE2 mediated LPS-induced TNF alpha production pretreated for 30 mins using 3,3',5,5' tetramethylbiphenyl-4,4'-diamine substrate measured after 20 to 24 hrs by immunoassay; assay type: tissue-based
Procedure, shortened: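 Pooled heparinized blood from volunteer donors (no NSAIDs or celecoxib for 48 h, no glucocorticoids for 2 weeks). Compounds added in triplicate as 7-point curves from DMSO stocks at 100× final, preincubated 30 min at 37 °C under 5% CO2. Stimulated with LPS ± PGE2 (final 10 nM), incubated 20–24 h, plasma TNFα read by ELISA at A450–A650. IC50 from sigmoidal fit, reported as geometric mean ± SD.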

[4] = Drug metabolism in rat hepatic microsomes; assay type: ADME, Microsome; details: liver microsomes, read-out: Drug metabolism
[5] = Drug metabolism in human hepatic microsomes; assay type: ADME, Microsome; details: liver microsomes, read-out: Drug metabolism
[6] = Aqueous solubility of the compound at pH 6; assay type: physicochemical; details: aqueous medium
[7] = target: T1, Prostaglandin E2 receptor EP4 subtype; assay: Potency index, ratio of IC50 for CJ-023423 to IC50 for test compound against EP4 receptor in human whole blood; assay type: tissue-based
[8] = Drug metabolism in rat hepatic microsomes incubated for 30 mins in presence of NADPH; assay type: ADME, Microsome; details: liver microsomes, read-out: Drug metabolism
Procedure, shortened: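 Compound incubated 30 min with rat liver microsomes and NADPH; percent metabolized reported.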

[9] = Clearance in rat at 1 mg/kg, iv; assay type: ADME, organism-based; details: in vivo
Procedure, shortened: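 Rat dosed intravenously at 1 mg/kg.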

[10] = Cmax in rat at 5 mg/kg, po; assay type: ADME, organism-based; set-up: dose 5 mg/kg, route oral; details: in vivo
[11] = Tmax in rat at 5 mg/kg, po; assay type: ADME, organism-based; details: in vivo
[12] = Oral bioavailability in rat at 5 mg/kg; assay type: ADME, organism-based; details: in vivo
[13] = Ratio of Cmax in rat to IC50 for EP4 in human whole blood
[14] = target: T2, Prostaglandin E2 receptor EP1 subtype (Homo sapiens, UniProt P34995); assay: Antagonist activity at human EP1 receptor
T2 sequence (P34995 whole entry): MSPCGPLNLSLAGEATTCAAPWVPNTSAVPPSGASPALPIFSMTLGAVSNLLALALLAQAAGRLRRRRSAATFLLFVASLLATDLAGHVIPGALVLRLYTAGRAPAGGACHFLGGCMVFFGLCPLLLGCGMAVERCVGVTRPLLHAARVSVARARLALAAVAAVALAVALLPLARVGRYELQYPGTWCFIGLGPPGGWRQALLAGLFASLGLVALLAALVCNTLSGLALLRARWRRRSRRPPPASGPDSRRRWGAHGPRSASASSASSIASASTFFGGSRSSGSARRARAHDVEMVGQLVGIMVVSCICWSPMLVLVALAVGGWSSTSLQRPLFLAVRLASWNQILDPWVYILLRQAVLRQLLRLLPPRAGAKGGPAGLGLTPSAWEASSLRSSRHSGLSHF

[15] = target: Prostaglandin E2 receptor EP2 subtype (Homo sapiens, UniProt P43116); assay: Antagonist activity at human EP2 receptor
Prostaglandin E2 receptor EP2 subtype, sequence (P43116 whole entry): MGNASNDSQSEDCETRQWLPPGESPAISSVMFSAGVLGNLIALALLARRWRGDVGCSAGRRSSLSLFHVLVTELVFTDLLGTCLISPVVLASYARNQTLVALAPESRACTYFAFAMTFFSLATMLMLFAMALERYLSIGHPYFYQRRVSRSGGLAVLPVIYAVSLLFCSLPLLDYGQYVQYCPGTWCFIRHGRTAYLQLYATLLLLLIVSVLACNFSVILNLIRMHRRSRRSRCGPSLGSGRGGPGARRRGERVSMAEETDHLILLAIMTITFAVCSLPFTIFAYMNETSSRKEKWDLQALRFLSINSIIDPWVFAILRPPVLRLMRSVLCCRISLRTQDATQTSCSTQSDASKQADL

[16] = target: T3, Prostaglandin E2 receptor EP3 subtype (Homo sapiens, UniProt P43115); assay: Antagonist activity at human EP3 receptor
T3 sequence (P43115 whole entry): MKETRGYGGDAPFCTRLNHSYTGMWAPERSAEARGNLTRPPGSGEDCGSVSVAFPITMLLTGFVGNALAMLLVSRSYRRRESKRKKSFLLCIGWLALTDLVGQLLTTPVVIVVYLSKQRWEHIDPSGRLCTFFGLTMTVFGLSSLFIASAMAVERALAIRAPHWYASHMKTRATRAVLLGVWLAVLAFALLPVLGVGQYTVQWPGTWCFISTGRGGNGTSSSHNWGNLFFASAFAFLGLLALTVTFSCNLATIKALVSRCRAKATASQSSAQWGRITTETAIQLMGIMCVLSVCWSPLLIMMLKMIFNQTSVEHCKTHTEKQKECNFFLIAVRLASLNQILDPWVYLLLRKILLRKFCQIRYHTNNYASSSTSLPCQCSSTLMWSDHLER

Cytochrome P450 1A2 = target: T4, Cytochrome P450 1A2 (Homo sapiens, UniProt P05177); assay: Inhibition of CYP1A2 (unknown origin); assay type: ADME
T4 sequence (P05177 whole entry): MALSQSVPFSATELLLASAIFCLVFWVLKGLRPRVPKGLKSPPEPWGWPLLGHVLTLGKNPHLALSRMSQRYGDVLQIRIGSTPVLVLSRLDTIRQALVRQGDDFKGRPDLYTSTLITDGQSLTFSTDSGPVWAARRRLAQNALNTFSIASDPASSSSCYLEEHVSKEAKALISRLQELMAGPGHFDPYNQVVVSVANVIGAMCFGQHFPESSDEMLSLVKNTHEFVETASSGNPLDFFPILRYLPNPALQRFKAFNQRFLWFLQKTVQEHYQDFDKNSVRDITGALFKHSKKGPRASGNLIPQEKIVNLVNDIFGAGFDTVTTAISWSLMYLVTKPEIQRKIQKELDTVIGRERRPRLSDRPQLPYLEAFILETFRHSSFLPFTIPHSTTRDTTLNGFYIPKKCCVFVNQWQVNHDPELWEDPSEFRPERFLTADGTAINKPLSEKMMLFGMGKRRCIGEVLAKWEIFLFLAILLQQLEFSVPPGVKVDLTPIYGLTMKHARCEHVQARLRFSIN

Cytochrome P450 2B6 = target: T5, Cytochrome P450 2B6 (Homo sapiens, UniProt P20813); assay: Inhibition of CYP2B6 (unknown origin); assay type: ADME
T5 sequence (P20813 whole entry): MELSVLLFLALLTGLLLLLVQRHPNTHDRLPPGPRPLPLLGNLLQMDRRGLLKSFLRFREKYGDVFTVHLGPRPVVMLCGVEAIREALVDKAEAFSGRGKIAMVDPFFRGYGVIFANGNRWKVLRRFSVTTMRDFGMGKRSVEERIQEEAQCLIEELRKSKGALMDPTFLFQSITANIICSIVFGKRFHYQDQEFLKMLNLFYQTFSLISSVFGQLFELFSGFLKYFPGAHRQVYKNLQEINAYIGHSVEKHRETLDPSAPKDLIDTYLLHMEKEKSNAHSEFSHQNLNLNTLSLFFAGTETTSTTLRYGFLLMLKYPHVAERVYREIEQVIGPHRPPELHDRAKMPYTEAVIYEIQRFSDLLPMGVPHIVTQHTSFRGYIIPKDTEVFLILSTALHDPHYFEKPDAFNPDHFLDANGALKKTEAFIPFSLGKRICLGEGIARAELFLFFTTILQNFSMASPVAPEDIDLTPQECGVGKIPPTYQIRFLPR

Cytochrome P450 2C19 = Cytochrome P450 2C19 (Homo sapiens, UniProt P33261); assay: Inhibition of CYP2C19 (unknown origin); assay type: ADME
Cytochrome P450 2C19, sequence (P33261 whole entry): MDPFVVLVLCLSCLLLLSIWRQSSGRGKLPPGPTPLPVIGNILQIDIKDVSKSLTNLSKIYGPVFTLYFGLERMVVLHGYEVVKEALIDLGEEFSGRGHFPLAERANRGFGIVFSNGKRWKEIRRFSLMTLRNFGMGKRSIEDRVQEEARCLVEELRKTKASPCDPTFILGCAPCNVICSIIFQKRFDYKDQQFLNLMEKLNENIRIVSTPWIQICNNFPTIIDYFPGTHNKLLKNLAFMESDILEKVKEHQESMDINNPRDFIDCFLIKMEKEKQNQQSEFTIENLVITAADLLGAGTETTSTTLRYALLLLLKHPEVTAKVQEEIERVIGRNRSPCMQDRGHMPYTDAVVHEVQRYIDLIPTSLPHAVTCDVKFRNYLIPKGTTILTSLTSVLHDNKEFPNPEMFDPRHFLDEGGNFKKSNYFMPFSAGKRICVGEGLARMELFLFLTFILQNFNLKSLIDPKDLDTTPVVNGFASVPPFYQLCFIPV

Cytochrome P450 2C8 = target: T6, Cytochrome P450 2C8 (Homo sapiens, UniProt P10632); assay: Inhibition of CYP2C8 (unknown origin); assay type: ADME
T6 sequence (P10632 whole entry): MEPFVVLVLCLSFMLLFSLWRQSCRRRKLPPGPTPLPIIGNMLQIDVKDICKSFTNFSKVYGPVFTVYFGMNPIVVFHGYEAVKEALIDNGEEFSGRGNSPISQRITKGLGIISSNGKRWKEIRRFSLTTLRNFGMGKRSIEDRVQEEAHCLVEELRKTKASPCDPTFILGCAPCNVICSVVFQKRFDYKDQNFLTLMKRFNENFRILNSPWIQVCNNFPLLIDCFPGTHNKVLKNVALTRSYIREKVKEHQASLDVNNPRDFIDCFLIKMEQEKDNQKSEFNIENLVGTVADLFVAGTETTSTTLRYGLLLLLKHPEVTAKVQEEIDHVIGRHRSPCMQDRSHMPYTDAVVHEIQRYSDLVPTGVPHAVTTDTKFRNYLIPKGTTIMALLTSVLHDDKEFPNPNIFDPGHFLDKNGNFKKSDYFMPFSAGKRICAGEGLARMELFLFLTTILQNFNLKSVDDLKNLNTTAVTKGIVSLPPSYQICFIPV

Cytochrome P450 2C9 = Cytochrome P450 2C9 (Homo sapiens, UniProt P11712); assay: Inhibition of CYP2C9 (unknown origin); assay type: ADME
Cytochrome P450 2C9, sequence (P11712 whole entry): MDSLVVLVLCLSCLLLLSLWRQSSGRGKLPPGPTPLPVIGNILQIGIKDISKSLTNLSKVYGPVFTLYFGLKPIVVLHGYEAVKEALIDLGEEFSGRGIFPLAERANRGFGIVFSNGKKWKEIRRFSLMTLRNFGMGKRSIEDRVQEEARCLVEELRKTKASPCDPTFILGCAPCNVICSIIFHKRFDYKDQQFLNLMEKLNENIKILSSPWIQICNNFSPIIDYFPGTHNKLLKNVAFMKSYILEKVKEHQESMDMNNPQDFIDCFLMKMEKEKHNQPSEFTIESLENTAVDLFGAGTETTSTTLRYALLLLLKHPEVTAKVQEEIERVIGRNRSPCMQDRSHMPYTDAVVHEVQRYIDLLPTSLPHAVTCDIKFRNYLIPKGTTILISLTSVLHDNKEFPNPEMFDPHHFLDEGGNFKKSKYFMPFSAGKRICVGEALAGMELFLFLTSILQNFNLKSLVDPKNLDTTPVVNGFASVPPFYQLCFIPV

Cytochrome P450 2D6 = Cytochrome P450 2D6 (Homo sapiens, UniProt P10635); assay: Inhibition of CYP2D6 (unknown origin); assay type: ADME
Cytochrome P450 2D6, sequence (P10635 whole entry): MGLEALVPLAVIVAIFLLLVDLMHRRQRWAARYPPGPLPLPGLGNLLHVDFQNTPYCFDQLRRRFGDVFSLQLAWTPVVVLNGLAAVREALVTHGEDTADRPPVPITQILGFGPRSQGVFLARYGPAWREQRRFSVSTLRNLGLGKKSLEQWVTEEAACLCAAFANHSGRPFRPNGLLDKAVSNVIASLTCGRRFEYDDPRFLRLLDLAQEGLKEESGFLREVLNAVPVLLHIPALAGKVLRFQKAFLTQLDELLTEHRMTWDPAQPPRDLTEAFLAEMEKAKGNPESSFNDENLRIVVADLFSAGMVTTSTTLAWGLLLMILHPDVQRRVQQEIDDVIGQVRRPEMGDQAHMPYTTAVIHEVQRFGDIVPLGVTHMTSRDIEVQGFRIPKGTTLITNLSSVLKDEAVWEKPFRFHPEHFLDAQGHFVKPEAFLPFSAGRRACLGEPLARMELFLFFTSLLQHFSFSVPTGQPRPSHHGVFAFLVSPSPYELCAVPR

Cytochrome P450 3A4 = Cytochrome P450 3A4 (Homo sapiens, UniProt P08684); assay: Inhibition of CYP3A4 (unknown origin); assay type: ADME
Cytochrome P450 3A4, sequence (P08684 whole entry): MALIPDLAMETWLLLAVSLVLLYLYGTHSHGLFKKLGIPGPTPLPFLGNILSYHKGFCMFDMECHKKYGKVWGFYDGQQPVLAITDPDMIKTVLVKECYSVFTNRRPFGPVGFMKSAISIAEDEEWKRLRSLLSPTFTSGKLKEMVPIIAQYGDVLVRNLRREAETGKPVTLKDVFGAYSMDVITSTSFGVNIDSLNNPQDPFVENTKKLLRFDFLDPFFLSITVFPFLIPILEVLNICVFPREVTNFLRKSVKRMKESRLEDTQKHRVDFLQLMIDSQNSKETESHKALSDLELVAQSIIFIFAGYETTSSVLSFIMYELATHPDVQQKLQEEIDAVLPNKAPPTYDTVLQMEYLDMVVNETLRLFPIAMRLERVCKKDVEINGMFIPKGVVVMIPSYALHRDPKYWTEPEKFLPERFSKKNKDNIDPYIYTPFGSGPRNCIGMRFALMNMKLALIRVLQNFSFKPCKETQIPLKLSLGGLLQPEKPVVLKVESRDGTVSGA

T1 sequence (P35408 whole entry): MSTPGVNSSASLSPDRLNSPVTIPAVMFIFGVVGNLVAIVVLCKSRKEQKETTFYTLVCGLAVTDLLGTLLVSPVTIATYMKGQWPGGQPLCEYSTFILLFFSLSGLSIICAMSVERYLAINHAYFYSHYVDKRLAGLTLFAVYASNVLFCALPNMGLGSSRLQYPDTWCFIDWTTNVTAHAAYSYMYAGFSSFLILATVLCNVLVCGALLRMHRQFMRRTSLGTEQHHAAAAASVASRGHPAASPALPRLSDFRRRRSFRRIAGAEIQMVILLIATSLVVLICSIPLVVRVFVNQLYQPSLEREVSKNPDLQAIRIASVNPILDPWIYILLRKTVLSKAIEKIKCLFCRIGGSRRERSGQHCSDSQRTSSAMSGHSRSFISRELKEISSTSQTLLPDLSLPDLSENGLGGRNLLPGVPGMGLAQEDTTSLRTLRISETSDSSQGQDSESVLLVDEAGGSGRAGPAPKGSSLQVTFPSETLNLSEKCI

## Cc1cccc(C)c1NC(=O)c1cc(-c2ccc(C(=O)O)cc2)nc2ccccc12
[1]
  Ki: > 19200 nM
[2]
  IC50: > 25000 nM
[3]
  IC50: > 30000 nM

## CCc1nc2c(C)nc(C)cc2n1-c1ccc(CCNC(=O)NS(=O)(=O)c2ccc(C)cc2)cc1 [GRAPIPRANT]
[3]
  IC50: 1520 nM
[4]
  metabolised: 5%
[5]
  metabolised: 2%
[6]
  solubility: 977 µg/mL (≈ 1990 µM)

## Cc1ccc(C(=O)O)c(C)c1NC(=O)c1cc(-c2cccc(CO)c2)cc2ccccc12
[1]
  Ki: 1.98 nM
[2]
  IC50: 2.42 nM
[3]
  IC50: 6.2 nM
[7]
  Ratio IC50: > 250
[8]
  metabolised at 0.5 h: < 1%
[9]
  clearance: 23.8 mL/min/kg
[10]
  Cmax: 85.7 ng/mL
[11]
  Tmax: 15 min
[12]
  bioavailability: 6%
[13]
  Ratio: 33

## Cc1ccc(C(=O)O)c(C)c1NC(=O)c1cc(-c2cccc(Cl)c2)cc2ccccc12
[1]
  Ki: 3.49 nM
[2]
  IC50: 3.62 nM
[3]
  IC50: 243 nM
[8]
  metabolised at 0.5 h: 7%
[9]
  clearance: 1.9 mL/min/kg
[10]
  Cmax: 10900 ng/mL
[11]
  Tmax: 60 min
[12]
  bioavailability: 100%
[13]
  Ratio: 104
[14]
  IC50: > 25000 nM
  Ki: > 19500 nM
[15]
  IC50: 3700 nM
  Ki: 2800 nM
[16]
  IC50: > 25000 nM
  Ki: > 17500 nM
Cytochrome P450 1A2
  IC50: > 10000 nM
Cytochrome P450 2B6
  IC50: > 10000 nM
Cytochrome P450 2C19
  IC50: > 10000 nM
Cytochrome P450 2C8
  IC50: > 10000 nM
Cytochrome P450 2C9
  IC50: > 10000 nM
Cytochrome P450 2D6
  IC50: > 10000 nM
Cytochrome P450 3A4
  IC50: > 10000 nM

## Cc1cc(C(=O)O)cc(C)c1NC(=O)c1cc(-c2ccccc2)cc2ccccc12
[1]
  Ki: 8.04 nM
[2]
  IC50: 3.48 nM
[3]
  IC50: 623 nM

## Cc1cc(C(=O)O)cc(C)c1NC(=O)c1cc(-c2cccc(CO)c2)nc2ccccc12
[1]
  Ki: 52.3 nM
[2]
  IC50: 3.08 nM
[3]
  IC50: 501 nM
[8]
  metabolised at 0.5 h: < 1%
[9]
  clearance: 59.6 mL/min/kg
[10]
  Cmax: 42.3 ng/mL
[11]
  Tmax: 15 min
[12]
  bioavailability: 3%
[13]
  Ratio: 0.2

## Cc1ccc(C(=O)O)c(C)c1NC(=O)c1cc(-c2cccc(CO)c2)nc2ccccc12
[1]
  Ki: 17 nM
[2]
  IC50: 5.2 nM
[3]
  IC50: 312 nM
[7]
  Ratio IC50: > 5

## Cc1cc(C(=O)O)cc(C)c1NC(=O)c1cc(-c2cccc(CO)c2)cc2ccccc12
[1]
  Ki: 3.54 nM
[2]
  IC50: 1.11 nM
[3]
  IC50: 136 nM

## Cc1cc(C(=O)O)cc(C)c1NC(=O)c1cc(-c2ccccc2)nc2ccccc12
[1]
  Ki: 39.2 nM
[2]
  IC50: 11.2 nM
[3]
  IC50: 1980 nM

## Cc1ccc(C(=O)O)c(C)c1NC(=O)c1cc(-c2ccccc2)cc2ccccc12
[1]
  Ki: 6.72 nM
[2]
  IC50: 5.65 nM
[3]
  IC50: 577 nM

## Cc1cccc(C)c1NC(=O)c1cc(-c2ccccc2)nc2ccccc12
[1]
  Ki: 512 nM
[2]
  IC50: 128 nM
[3]
  IC50: > 30000 nM
[4]
  metabolised: 64%
[5]
  metabolised: 71%
[6]
  solubility: < 1 µg/mL
